Laboratory results: ChEMBL document CHEMBL1828552, “Synthesis and studies of novel 2-(4-cyano-3-trifluoromethylphenyl amino)-4-(quinoline-4-yloxy)-6-(piperazinyl/piperidinyl)-s-triazines as potential antimicrobial, antimycobacterial and anticancer agents” (2011)
≈ marks a conversion by molar mass, not a printed value.

Assays:
[1] = test system: Bacillus cereus; assay: Antibacterial activity against 10^5 CFU/mL Bacillus cereus MTCC 619 after 24 hrs by disc diffusion technique; type: functional
In short: (§1)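 Disc diffusion on Mueller–Hinton agar poured 5 mm deep. The surface was swabbed with a 10⁵ CFU/mL […] suspension. Filter-paper discs 6.25 mm in diameter were soaked in compound in DMSO and placed on the agar. Plates were incubated 24 h at 37 ± 1 °C, and the inhibition zone was measured in mm. A DMSO disc served as blank.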

[2] = test system: Candida albicans; assay: Antifungal activity against 10^5 CFU/mL Candida albicans MTCC 183 after 48 hrs by disc diffusion technique; type: functional
[3] = test system: Escherichia coli; assay: Antibacterial activity against 10^5 CFU/mL Escherichia coli MTCC 739 after 24 hrs by disc diffusion technique; type: functional; in short: as §1
[4] = test system: Pseudomonas aeruginosa; assay: Antibacterial activity against 10^5 CFU/mL Pseudomonas aeruginosa MTCC 741 after 24 hrs by disc diffusion technique; type: functional; in short: as §1
[5] = test system: Candida albicans; assay: Antifungal activity against 10^5 CFU/mL Candida albicans MTCC 183 after 48 hrs by agar streak dilution method; type: functional; conditions: MTCC 183, 48 h
In short: (§2)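 Agar streak dilution for fungi. Stock 100 µg/mL in DMSO; graded amounts were mixed into molten Sabouraud dextrose agar and poured at 4–5 mm depth. Serial dilutions ran over […]. About 10⁵ CFU/mL inoculum was applied, with incubation at 37 ± 1 °C for 48 h. MIC was read from the dilution series.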

[6] = test system: Shigella flexneri; assay: Antibacterial activity against 10^5 CFU/mL Shigella flexneri MTCC 1457 after 24 hrs by agar streak dilution method; type: functional; conditions: MTCC 1457, 24 h
In short: (§3)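 Agar streak dilution. Stock 100 µg/mL in DMSO; graded amounts were mixed into molten nutrient agar and poured at 4–5 mm depth. Plates carried serial dilutions over […]. About 10⁵ CFU/mL of each bacterium was applied, and plates were incubated at 37 ± 1 °C for 24 h. MIC was read from the dilution series.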

[7] = test system: Staphylococcus aureus; assay: Antibacterial activity against 10^5 CFU/mL Staphylococcus aureus MTCC 96 after 24 hrs by disc diffusion technique; type: functional; in short: as §1
[8] = test system: DU-145; assay: Cytotoxicity against […] human DU145 cells after 48 hrs by SRB assay; type: functional; conditions: DU-145, 48 h
In short: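 SRB assay in DU-145 cells grown in RPMI 1640 with 10% FBS and 2 mM L-glutamine. Cells were plated and held 24 h before addition of four 10-fold concentrations. After 48 h, cells were TCA-fixed, stained with 0.4% SRB and read at 540 nm. GI50, TGI and LC50 were derived against time-zero and control wells; each value is the mean of three experiments.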

[9] = test system: Mycobacterium tuberculosis; assay: Antimycobacterial activity against 10^4 to 10^7 CFU/mL Mycobacterium tuberculosis H37Rv after 24 hrs measured after 28 days post-inoculation; type: functional
In short: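 Secondary MIC on Lowenstein-Jensen medium. DMSO dilutions (50, 25, 12.5, 6.25, […]) added to L.J. medium, then inspissated. Tubes incubated at 37 ± 1 °C for 24 h, then streaked with 5×10⁴ H37Rv bacilli per tube. Growth read at 12, 22 and 28 days against drug-free controls. MIC = no colonies or fewer than 20 colonies.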

[10] = test system: Salmonella typhi; assay: Antibacterial activity against 10^5 CFU/mL Salmonella typhi MTCC 733 after 24 hrs by disc diffusion technique; type: functional, Salmonella enterica subsp. enterica serovar Typhi
In short: (§4)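 Disc diffusion. Mueller-Hinton agar autoclaved 120 °C 30 min, poured 5 mm deep. Surface swabbed with 10⁵ CFU/mL suspension […]. 6.25 mm filter-paper discs soaked in compound in DMSO; DMSO-only disc as blank. Incubated 37 ± 1 °C, 24 h for bacteria or 48 h for fungi. Ciprofloxacin and ketoconazole discs as reference drugs. Inhibition zone measured in mm.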

[11] = test system: Escherichia coli; assay: Antibacterial activity against 10^5 CFU/mL Escherichia coli MTCC 739 after 24 hrs by agar streak dilution method; type: functional; conditions: MTCC 739, 24 h; in short: as §3
[12] = test system: Proteus vulgaris; assay: Antibacterial activity against 10^5 CFU/mL Proteus vulgaris MTCC 1771 after 24 hrs by disc diffusion technique; type: functional; in short: as §1
[13] = test system: Aspergillus clavatus; assay: Antifungal activity against 10^5 CFU/mL Aspergillus clavatus MTCC 1323 after 48 hrs by disc diffusion technique; type: functional
[14] = test system: Bacillus cereus; assay: Antibacterial activity against 10^5 CFU/mL Bacillus cereus MTCC 619 after 24 hrs by agar streak dilution method; type: functional; conditions: MTCC 619, 24 h; in short: as §3
[15] = test system: Aspergillus niger; assay: Antifungal activity against 10^5 CFU/mL Aspergillus niger MTCC 282 after 48 hrs by agar streak dilution method; type: functional; conditions: MTCC 282, 48 h; in short: as §2
[16] = test system: Salmonella typhi; assay: Antibacterial activity against 10^5 CFU/mL Salmonella typhi MTCC 733 after 24 hrs by agar streak dilution method; type: functional, Salmonella enterica subsp. enterica serovar Typhi; conditions: Salmonella enterica, MTCC 733, 24 h
[17] = test system: Klebsiella pneumoniae; assay: Antibacterial activity against 10^5 CFU/mL Klebsiella pneumoniae MTCC 109 after 24 hrs by disc diffusion technique; type: functional; in short: as §1
[18] = test system: Klebsiella pneumoniae; assay: Antibacterial activity against 10^5 CFU/mL Klebsiella pneumoniae MTCC 109 after 24 hrs by agar streak dilution method; type: functional; conditions: MTCC 109, 24 h; in short: as §3
[19] = test system: Aspergillus fumigatus; assay: Antifungal activity against 10^5 CFU/mL Aspergillus fumigatus MTCC 343 after 48 hrs by disc diffusion technique; type: functional
[20] = test system: Aspergillus clavatus; assay: Antifungal activity against 10^5 CFU/mL Aspergillus clavatus MTCC 1323 after 48 hrs by agar streak dilution method; type: functional; conditions: MTCC 1323, 48 h; in short: as §2
[21] = test system: Aspergillus niger; assay: Antifungal activity against 10^5 CFU/mL Aspergillus niger MTCC 282 after 48 hrs by disc diffusion technique; type: functional
[22] = test system: Proteus vulgaris; assay: Antibacterial activity against 10^5 CFU/mL Proteus vulgaris MTCC 1771 after 24 hrs by agar streak dilution method; type: functional; conditions: MTCC 1771, 24 h; in short: as §3
[23] = test system: Aspergillus fumigatus; assay: Antifungal activity against 10^5 CFU/mL Aspergillus fumigatus MTCC 343 after 48 hrs by agar streak dilution method; type: functional; conditions: MTCC 343, 48 h; in short: as §2
[24] = test system: Staphylococcus aureus; assay: Antibacterial activity against 10^5 CFU/mL Staphylococcus aureus MTCC 96 after 24 hrs by agar streak dilution method; type: functional; conditions: MTCC 96, 24 h; in short: as §3
[25] = test system: Shigella flexneri; assay: Antibacterial activity against 10^5 CFU/mL Shigella flexneri MTCC 1457 after 24 hrs by disc diffusion technique; type: functional; in short: as §1
[26] = test system: Pseudomonas aeruginosa; assay: Antibacterial activity against 10^5 CFU/mL Pseudomonas aeruginosa MTCC 741 after 24 hrs by agar streak dilution method; type: functional; conditions: MTCC 741, 24 h; in short: as §3
[27] = test system: Proteus vulgaris; assay: Antibacterial activity against 10^5 CFU/mL Proteus vulgaris MTCC 1771 at 100 ug/ml after 24 hrs by disc diffusion technique; type: functional; conditions: MTCC 1771, 24 h, read-out: IZ; in short: as §1
[28] = test system: Shigella flexneri; assay: Antibacterial activity against 10^5 CFU/mL Shigella flexneri MTCC 1457 at 100 ug/ml after 24 hrs by disc diffusion technique; type: functional; conditions: MTCC 1457, 24 h, read-out: IZ; in short: as §1
[29] = test system: Staphylococcus aureus; assay: Antibacterial activity against 10^5 CFU/mL Staphylococcus aureus MTCC 96 at 100 ug/ml after 24 hrs by disc diffusion technique; conditions: MTCC 96, 24 h, read-out: IZ
[30] = test system: Pseudomonas aeruginosa; assay: microbe, parasite or virus in culture; conditions: MTCC 741, 24 h, read-out: IZ
[31] = test system: Bacillus cereus; assay: Antibacterial activity against 10^5 CFU/mL Bacillus cereus MTCC 619 at 100 ug/ml after 24 hrs by disc diffusion technique; type: functional; conditions: MTCC 619, 24 h, read-out: IZ; in short: as §1
[32] = test system: Escherichia coli; assay: microbe, parasite or virus in culture; conditions: MTCC 739, 24 h, read-out: IZ
[33] = test system: Klebsiella pneumoniae; assay: microbe, parasite or virus in culture; conditions: MTCC 109, 24 h, read-out: IZ
[34] = test system: Salmonella typhi; assay: Antibacterial activity against 10^5 CFU/mL Salmonella typhi MTCC 733 at 100 ug/ml after 24 hrs by disc diffusion technique; type: functional, Salmonella enterica subsp. enterica serovar Typhi; conditions: Salmonella enterica, MTCC 733, 24 h; read-out: IZ; in short: as §4
[35] = test system: Aspergillus niger; assay: Antifungal activity against 10^5 CFU/mL Aspergillus niger MTCC 282 at 100 ug/ml after 48 hrs by disc diffusion technique; type: functional; conditions: MTCC 282, 48 h, read-out: IZ; in short: as §4
[36] = test system: Aspergillus clavatus; assay: Antifungal activity against 10^5 CFU/mL Aspergillus clavatus MTCC 1323 at 100 ug/ml after 48 hrs by disc diffusion technique; type: functional; conditions: MTCC 1323, 48 h, read-out: IZ; in short: as §4
[37] = test system: Candida albicans; assay: Antifungal activity against 10^5 CFU/mL Candida albicans MTCC 183 at 100 ug/ml after 48 hrs by disc diffusion technique; type: functional; conditions: MTCC 183, 48 h, read-out: IZ; in short: as §4
[38] = test system: Aspergillus fumigatus; assay: Antifungal activity against 10^5 CFU/mL Aspergillus fumigatus MTCC 343 at 100 ug/ml after 48 hrs by disc diffusion technique; type: functional; conditions: MTCC 343, 48 h, read-out: IZ; in short: as §4

SMILES: CC1CC(C)CN(c2nc(Nc3ccc(C#N)c(C(F)(F)F)c3)nc(Oc3ccnc4ccccc34)n2)C1 (configuration not stated)
- inhibition zone (IZ) [1]: 25 mm
- inhibition zone (IZ) [2]: 18 mm
- inhibition zone (IZ) [3]: 25 mm
- inhibition zone (IZ) [4]: 24 mm
- MIC [5]: 100 µg/mL (≈ 192 µM)
- MIC [6]: 12.5 µg/mL (≈ 24.1 µM)
- inhibition zone (IZ) [7]: 27 mm
- GI50 [8]: 27.2 µM
- LC50 (concentration giving 50% net cell kill relative to time zero) [8]: > 100 µM
- TGI [8]: 68 µM
- MIC99 [9]: 3.12 µg/mL (≈ 6.01 µM)
- inhibition zone (IZ) [10]: 27 mm
- MIC [11]: 12.5 µg/mL (≈ 24.1 µM)
- inhibition zone (IZ) [12]: 27 mm
- inhibition zone (IZ) [13]: 26 mm
- MIC [14]: 12.5 µg/mL (≈ 24.1 µM)
- MIC [15]: 50 µg/mL (≈ 96.2 µM)
- MIC [16]: 12.5 µg/mL (≈ 24.1 µM)
- inhibition zone (IZ) [17]: 23 mm
- MIC [18]: 25 µg/mL (≈ 48.1 µM)
- inhibition zone (IZ) [19]: 25 mm
- MIC [20]: 25 µg/mL (≈ 48.1 µM)
- inhibition zone (IZ) [21]: 23 mm
- MIC [22]: 6.25 µg/mL (≈ 12 µM)
- MIC [23]: 50 µg/mL (≈ 96.2 µM)
- MIC [24]: 6.25 µg/mL (≈ 12 µM)
- inhibition zone (IZ) [25]: 25 mm
- MIC [26]: 12.5 µg/mL (≈ 24.1 µM)

SMILES: O=C(O)c1cn(C2CC2)c2cc(N3CCNCC3)c(F)cc2c1=O [CIPROFLOXACIN]
- zone of inhibition at 100 µg/mL [27]: 31 mm
- zone of inhibition at 100 µg/mL [28]: 32 mm
- MIC [6]: ≤ 3 µg/mL
- zone of inhibition at 100 µg/mL [29]: 30 mm
- MIC [11]: ≤ 1 µg/mL
- zone of inhibition at 100 µg/mL [30]: 33 mm
- zone of inhibition at 100 µg/mL [31]: 31 mm
- MIC [14]: ≤ 1 µg/mL
- MIC [16]: ≤ 1 µg/mL
- MIC [18]: ≤ 1 µg/mL
- MIC [22]: ≤ 1 µg/mL
- zone of inhibition at 100 µg/mL [32]: 32 mm
- MIC [24]: ≤ 1 µg/mL
- zone of inhibition at 100 µg/mL [33]: 33 mm
- zone of inhibition at 100 µg/mL [34]: 30 mm
- MIC [26]: ≤ 1 µg/mL

SMILES: CC(=O)N1CCN(c2ccc(OCC3COC(Cn4ccnc4)(c4ccc(Cl)cc4Cl)O3)cc2)CC1 (configuration not stated) [KETOCONAZOLE]
- zone of inhibition at 100 µg/mL [35]: 30 mm
- MIC [5]: ≤ 1 µg/mL
- zone of inhibition at 100 µg/mL [36]: 31 mm
- MIC [15]: ≤ 3 µg/mL
- zone of inhibition at 100 µg/mL [37]: 33 mm
- MIC [20]: ≤ 1 µg/mL
- MIC [23]: ≤ 1 µg/mL
- zone of inhibition at 100 µg/mL [38]: 29 mm
